From ChEMBL document CHEMBL1671680, “Pradimicin S, a highly soluble nonpeptidic small-size carbohydrate-binding antibiotic, is an anti-HIV drug lead for both microbicidal and systemic use” (Antimicrob Agents Chemother, 2010)
In brackets after ≈: the same amount, converted by molar mass. Activity calls are given as the source filed them. The calls are words filed in the database; no cut-off is given here.

Experiments:
PBMC [1] = experiment: Cytotoxicity against human PBMC cells at 50 uM after 7 days; format: cell-based; conditions: 168 h
[2] = Antiviral activity against SIV mac251 infected in human HUT78 cells assessed as prevention of syncytium formation between persistently SIV mac251-infected HUT-78 cells and uninfected CEM cells after 3 to 4 days by ELISA; format: functional, cell-based, Simian immunodeficiency virus - mac; conditions: Simian immunodeficiency virus, 251, CCRF-CEM
[3] = test system: Human immunodeficiency virus 1; experiment: Antiviral activity against HIV-1 3B infected in human HUT78 cells assessed as prevention of syncytium formation between persistently HIV-1 3B-infected HUT-78 cells and uninfected SupT1 cells after 3 to 4 days by ELISA; format: functional, organism-based; conditions: Human immunodeficiency virus 1, 3B, SUP-T1
[4] = test system: Human immunodeficiency virus 1; experiment: Antiviral activity against compound pretreated X4 tropic HIV-1 3B infected in human Raji cells expressing DC-SIGN gene assessed as prevention of syncytium formation between persistently HIV-1 3B-infected Raji cells and uninfected human C8166 cells after 42 hrs by microscopic analysis; format: functional, organism-based; conditions: Human immunodeficiency virus 1, 3B
Summary of the method: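 Compound-pretreated virus captured by Raji/DC-SIGN cells for 60 min at 37°C, washed, then 200 μl mixed with 2 × 10^5 C8166 cells (further 5-fold dilution) and incubated 36–48 h at 37°C; syncytium formation scored microscopically.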

[5] = Antiviral activity against SIV mac251 infected in human Raji cells expressing DC-SIGN gene assessed as inhibition of virus capture by Raji cells after 60 mins by ELISA; format: functional, cell-based, Simian immunodeficiency virus - mac; conditions: Simian immunodeficiency virus, 251, Raji, 1 h
PBMC [6] = experiment: Immunostimulatory activity against human PBMC assessed as IL-4 production at 21 uM after 72 hrs; format: functional, cell-based
Summary of the method: (§1)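 Unstimulated PBMCs and PHA-blasts from three donors, in three independent experiments, cultured with test compound at 20 μg/ml (21 or 22 μM). Supernatants collected after 72 h. The cytokine profile was read on a Bio-Plex 27-plex human cytokine bead immunoassay, using beads coupled to cytokine-specific monoclonal antibodies and run per the kit instructions.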

PBMC [7] = experiment: Immunostimulatory activity against human PBMC assessed as IL-8 production at 21 uM after 72 hrs; format: functional, cell-based; summary of the method: as §1
PBMC [8] = experiment: Immunostimulatory activity against human PBMC assessed as IP-10 production at 21 uM after 72 hrs; format: functional, cell-based; summary of the method: as §1
PBMC [9] = experiment: Immunostimulatory activity against human PBMC assessed as MIP-1alpha production at 21 uM after 72 hrs; format: functional, cell-based; summary of the method: as §1
PBMC [10] = experiment: Immunostimulatory activity against human PBMC assessed as IL-2 production at 22 uM after 72 hrs; format: functional, cell-based; summary of the method: as §1
PBMC [11] = experiment: Immunostimulatory activity against human PBMC assessed as FGF production at 22 uM after 72 hrs; format: functional, cell-based
PBMC [12] = experiment: Immunostimulatory activity against human PBMC assessed as G-CSF production at 22 uM after 72 hrs; format: functional, cell-based
PBMC [13] = experiment: Immunostimulatory activity against human PBMC assessed as MIP-1alpha production at 22 uM after 72 hrs; format: functional, cell-based; summary of the method: as §1
PBMC [14] = experiment: Immunostimulatory activity against human PBMC assessed as PDGF production at 22 uM after 72 hrs; format: functional, cell-based; summary of the method: as §1
PBMC [15] = experiment: Immunostimulatory activity against human PBMC assessed as suppression of IL-4 production at 21 uM after 72 hrs; format: functional; summary of the method: as §1
PBMC [16] = experiment: Immunostimulatory activity against human PBMC assessed as suppression of IL-13 production at 21 uM after 72 hrs; format: functional; summary of the method: as §1
PBMC [17] = experiment: Immunostimulatory activity against human PBMC assessed as suppression of PDGF production at 21 uM after 72 hrs; format: functional; summary of the method: as §1
PBMC [18] = experiment: Immunostimulatory activity against human PBMC assessed as suppression of IL-15 production at 22 uM after 72 hrs; format: functional; summary of the method: as §1
[19] = Aqueous solubility of the compound; format: physicochemical; conditions: aqueous medium; read-out: Activity
[20] = Aqueous solubility of the compound at physiological pH; format: physicochemical; conditions: aqueous medium
[21] = test system: Human immunodeficiency virus 1; experiment: Antiviral activity against X4 tropic HIV-1 group O isolate BCF06 infected in human PBMC assessed as inhibition of viral replication […] by ELISA; format: functional, organism-based; conditions: Human immunodeficiency virus 1, group O isolate BCF06
Summary of the method: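 PBMCs from healthy donors were stimulated with PHA (2 μg/ml) for 3 days, then seeded at 0.5 × 10^6 cells/well in RPMI 1640 with 10% FCS, IL-2 (25 U/ml) and compound. Virus was added at a final 250 pg p24/ml. Supernatant was taken at day 12 for p24 antigen ELISA.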

[22] = Cytotoxicity against human PBMC after 7 days by trypan blue staining; format: cell-based
[23] = test system: Human immunodeficiency virus 1; experiment: Ratio of EC90 to EC50 for X4 tropic HIV-1 Bal infected in human PBMC; format: functional; conditions: in the assay text read “R5 tropic” for “X4 tropic”
Summary of the method: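 PBMCs from healthy donors were PHA-stimulated (2 μg/ml, 3 days, 37°C), then seeded at 0.5 × 10^6 per well with compound dilutions in RPMI 1640 with 10% FCS and IL-2 (25 U/ml). Virus was added at 250 pg p24 or p27/ml final. On day 12, supernatant HIV-1 p24 or HIV-2 p27 was measured by ELISA, giving EC50 and EC90.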

[24] = test system: Human immunodeficiency virus 2; experiment: Antiviral activity against HIV-2 ROD infected in human CEM cells assessed as inhibition of virus-induced cytopathicity after 3 to 4 days by microscopic analysis; format: functional, organism-based; conditions: Human immunodeficiency virus 2, ISOLATE ROD, CCRF-CEM
Summary of the method: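 CEM cells (5 × 10^5/ml) infected at 100 CCID50/ml, mixed 1:1 with compound dilutions, incubated 3–4 days at 37°C; giant cells counted microscopically against untreated infected controls; EC50 is the concentration preventing syncytium formation by 50%.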

[25] = test system: Human immunodeficiency virus 1; experiment: Antiviral activity against X4 tropic HIV-1 clade D isolate UG270 infected in human PBMC assessed as inhibition of viral replication after 12 days by ELISA; conditions: Human immunodeficiency virus 1, clade D isolate UG270, 12 days
[26] = test system: Human immunodeficiency virus 1; experiment: Antiviral activity against R5 tropic HIV-1 clade A/E isolate ID12 infected in human PBMC assessed as inhibition of viral replication after 12 days by ELISA; conditions: Human immunodeficiency virus 1, clade A/E isolate ID12, 12 days
[27] = test system: Human immunodeficiency virus 1; experiment: Ratio of KD for HIV-1 HXB2 gp41 to KD for HIV-1 3B gp120
Summary of the method: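 SPR was run at 25°C. HIV-1 IIIB gp120 (CHO-derived, 122 RU) and HXB2 gp41 (Pichia-derived, 58 RU) were amine-coupled to a CM5 chip. Compound (2.5–40 μM, 2-fold steps) in HBS-P pH 7.4 with 10 mM CaCl2 was injected for 2 min at 45 μl/min, and dissociation was followed for 6 min. Apparent ka, kd and KD came from a 1:1 model fit of the three lowest concentrations.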

[28] = test system: Human immunodeficiency virus 1; experiment: Ratio of EC50 for compound pretreated HIV-1 3B isolate 42 harboring gp120 mutant infected in human CEM cells to EC50 for HIV-1 3B expressing wild type gp120; format: functional, CCRF-CEM
[29] = test system: Human immunodeficiency virus 1; experiment: Antiviral activity against HIV-1 3B cells infected in human PBMC cells assessed as inhibition of virus-induced cytopathicity after 3 to 4 days by microscopic analysis; format: functional, organism-based; conditions: Human immunodeficiency virus 1, 3B

Compound | EC50 [2] | EC50 [3] | EC50 [4] | IC50 [5] | Activity (PBMC [6]) | Activity (PBMC [7]) | Activity (PBMC [8]) | Activity (PBMC [9]) | Activity (PBMC [10]) | Activity (PBMC [11]) | Activity (PBMC [12]) | Activity (PBMC [13]) | Activity (PBMC [14]) | fold change (FC) (PBMC [15]) | fold change (FC) (PBMC [16]) | fold change (FC) (PBMC [17]) | fold change (FC) (PBMC [18]) | EC50 [21] | Ratio [23] | EC50 [24] | other results
CN[C@@H]1[C@H](O[C@@H]2OC[C@@H](O)[C@H](O)[C@H]2O)[C@@H](O)[C@H](O[C@H]2c3cc(C)c(C(=O)N[C@H](C)C(=O)O)c(O)c3-c3c(cc4c(c3O)C(=O)c3cc(OC)cc(O)c3C4=O)[C@@H]2O)O[C@@H]1C [PRADIMICIN A] | 4.3 µM | 3.4 µM | 3.4 µM | 16 µM | inactive | inactive | inactive | inactive | inactive | inactive | inactive | inactive | inactive | 2 | 2 | 2 | 2 | 1.6 µM | 2 | 5.2 µM | Activity (PBMC [1]): > 95%; solubility [19]: 50 µM (≈ 42 µg/mL); solubility [20]: > 20 µM; CC50 at 168 h [22]: > 50 µM; EC50 [25]: 3 µM; EC50 [26]: 4.7 µM
CN[C@@H]1[C@H](O[C@@H]2O[C@H](CO)[C@@H](O)[C@H](OS(=O)(=O)O)[C@H]2O)[C@@H](O)[C@H](O[C@H]2c3cc(C)c(C(=O)N[C@H](C)C(=O)O)c(O)c3-c3c(cc4c(c3O)C(=O)c3cc(OC)cc(O)c3C4=O)[C@@H]2O)O[C@@H]1C [PRADIMICIN S] | 12 µM | 6 µM | 7.1 µM | 16 µM | inactive | inactive | inactive | inactive | inactive | inactive | inactive | inactive | inactive | 2 | 2 | 2 | 2 | 4.4 µM | 2 | 9.6 µM | Ratio [27]: 30; Ratio EC50 [28]: >=20; EC50 [29]: 8.5 µM; EC50 [25]: 18 µM; EC50 [26]: 15 µM
